# The source made the active and inactive calls. The rule behind the calls is not given here.
# Assays:
# [1] = test system: U-937; assay: Inhibition of anandamide membrane transporter in human U937 cells assessed as inhibition of [3H]-AEA uptake at 10 uM preincubated for 10 to 30 mins followed by [3H]-AEA addition measured after 5 mins by liquid scintillation counting analysis relative to control; assay type: cell-based
# [2] = target: T1, Fatty-acid amide hydrolase 1 (Homo sapiens) (UniProt O00519); assay: Inhibition of FAAH (unknown origin) at 1 uM
# T1 sequence (whole entry): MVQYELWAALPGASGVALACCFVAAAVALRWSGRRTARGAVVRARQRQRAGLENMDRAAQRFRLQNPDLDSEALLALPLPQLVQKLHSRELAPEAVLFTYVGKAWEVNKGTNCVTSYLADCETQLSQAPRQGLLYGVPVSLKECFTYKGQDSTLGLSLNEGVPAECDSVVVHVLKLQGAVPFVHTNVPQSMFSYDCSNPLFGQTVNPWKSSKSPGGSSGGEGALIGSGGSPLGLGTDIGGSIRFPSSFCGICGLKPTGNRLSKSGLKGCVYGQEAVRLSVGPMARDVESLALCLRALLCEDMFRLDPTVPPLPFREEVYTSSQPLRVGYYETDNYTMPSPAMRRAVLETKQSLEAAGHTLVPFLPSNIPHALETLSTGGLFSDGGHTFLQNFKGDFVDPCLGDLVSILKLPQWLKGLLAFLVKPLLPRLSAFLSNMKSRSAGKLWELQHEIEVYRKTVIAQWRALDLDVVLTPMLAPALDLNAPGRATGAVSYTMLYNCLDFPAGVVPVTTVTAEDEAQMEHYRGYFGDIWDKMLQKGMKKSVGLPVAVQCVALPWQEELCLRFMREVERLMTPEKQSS
# Summary of the method: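 FAAH activity measured with compounds at 1 μM.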
# [3] = Cytotoxicity against rat PC12 cells at 50 uM; assay type: cell-based; conditions: pc-12, 50 µM
# [4] = Inhibition of anandamide membrane transporter in human U937 cells assessed as inhibition of [3H]-AEA uptake preincubated for 10 to 30 mins followed by [3H]-AEA addition measured after 5 mins by liquid scintillation counting analysis; assay type: cell-based; conditions: u-937
# Summary of the method: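 [3H]AEA transport in human U937 leukemic monocyte lymphoma cells; EC50 and maximal inhibition taken from concentration-dependent curves, n = 3–5.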
# [5] = test system: PC-12; assay: Neuritogenic activity in rat PC12 cells in presence of CB1 antagonist rimonabant/AM251; assay type: functional, cell-based
# Summary of the method: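 PC12 cells co-treated with the CB1 antagonists rimonabant (1 μM and 100 nM) or AM251 (3 μM and 100 nM) alongside the differentiation-inducing compound, in the neurite outgrowth assay.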
# [6] = test system: U-937; assay: Potency index, ratio of UCM707 EC50 to compound EC50 for anandamide membrane transporter in human U937 cells; assay type: cell-based
# [7] = target: Cannabinoid receptor 1 (Homo sapiens, UniProt P21554); assay: Displacement of [3H]-CP55940 from human CB1 receptor expressed in CHO cell membranes after 90 mins by scintillation counting analysis
# Chain of Cannabinoid receptor 1 (P21554 whole entry): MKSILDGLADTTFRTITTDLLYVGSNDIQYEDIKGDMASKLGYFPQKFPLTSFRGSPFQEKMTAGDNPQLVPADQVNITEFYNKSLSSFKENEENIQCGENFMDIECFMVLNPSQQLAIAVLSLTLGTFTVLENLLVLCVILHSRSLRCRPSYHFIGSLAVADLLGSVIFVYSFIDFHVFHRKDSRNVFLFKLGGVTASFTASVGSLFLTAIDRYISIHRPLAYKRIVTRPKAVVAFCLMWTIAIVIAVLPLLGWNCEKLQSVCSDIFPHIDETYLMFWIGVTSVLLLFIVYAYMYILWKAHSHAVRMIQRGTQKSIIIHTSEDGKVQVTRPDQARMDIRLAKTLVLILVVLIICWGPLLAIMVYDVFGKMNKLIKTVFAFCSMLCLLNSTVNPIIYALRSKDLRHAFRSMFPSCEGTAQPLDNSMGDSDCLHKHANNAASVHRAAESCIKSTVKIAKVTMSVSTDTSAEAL
# Summary of the method: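 Membranes from CHO cells stably transfected with human CB1 incubated 90 min at 30 °C with varying compound concentrations and 0.5 nM [3H]-CP55940; WIN55,212-2 as positive control. Mean ± SD, n = 2–3.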
# [8] = test system: PC-12; assay: Neuritogenic activity in rat PC12 cells assessed as induction of neuronal differentiation at 10 uM after 2 days by Giemsa staining-based phase contrast microscopic analysis; assay type: functional, cell-based
# Summary of the method: (§1)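 PC12 neurite outgrowth assay (modified procedure) with 2-day incubation; compounds at 50, 20, 10, 5 or 1 μM. Positive control NGF 20 ng mL-1, solvent control DMSO 0.1%. Mean ± SEM, n = 3; unpaired t test, 95% confidence interval.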
# [9] = test system: PC-12; assay: Neuritogenic activity in rat PC12 cells assessed as induction of neuronal differentiation at 50 uM after 2 days by Giemsa staining-based phase contrast microscopic analysis; assay type: functional, cell-based; summary of the method: as §1
# [10] = test system: PC-12; assay: Neuritogenic activity in rat PC12 cells at 100 nM; assay type: functional, cell-based
# [11] = test system: PC-12; assay: Neuritogenic activity in rat PC12 cells assessed as induction of neuronal differentiation at 20 uM after 2 days by Giemsa staining-based phase contrast microscopic analysis; assay type: functional, cell-based; summary of the method: as §1
# [12] = test system: PC-12; assay: Neuritogenic activity in rat PC12 cells assessed as induction of neuronal differentiation at 1 uM after 2 days by Giemsa staining-based phase contrast microscopic analysis; assay type: functional, cell-based; summary of the method: as §1
# [13] = Cytotoxicity against rat PC12 cells at 1 uM; assay type: cell-based; conditions: pc-12, 1 µM
# [14] = Cytotoxicity against rat PC12 cells at 10 uM; assay type: cell-based; conditions: pc-12, 10 µM
# [15] = test system: PC-12; assay: Neuritogenic activity in rat PC12 cells assessed as induction of neuronal differentiation at 5 uM after 2 days by Giemsa staining-based phase contrast microscopic analysis; assay type: functional, cell-based; summary of the method: as §1
compound,measurement,setting,value
O=C(N[C@H](CO)Cc1ccc(O)cc1)c1ccccc1,inhibition,[1],20%
same,inhibition,[2],Active
same,Activity,[3],Non-toxic
CCCCC/C=C\C/C=C\C/C=C\C/C=C\CCCC(=O)NCCc1ccoc1,Imax,[1],80%
same,EC50,[4],1800 nM
CCCCC/C=C\C/C=C\CCCCCCCC(=O)N[C@H](CO)Cc1ccc(O)cc1,Activity,[5],Active
same,Imax,[1],52%
same,Ratio EC50,[6],10
same,Ki,[7],810 nM
same,EC50,[4],228 nM
same,Activity,[8],Active
O=C(CCCc1cn(C23CC4CC(CC(C4)C2)C3)nn1)N[C@H](CO)Cc1ccc(O)cc1,Activity,[9],inactive
CCCCCCCCC(=O)N[C@H](CO)Cc1ccc(O)cc1,Activity,[9],inactive
CCC(=O)N[C@H](CO)Cc1ccc(OC(=O)CC)cc1,Activity,[9],inactive
CCCN[C@H](CO)Cc1ccc(O)cc1,Activity,[9],inactive
O=C(CCC(=O)N[C@@H](CO)Cc1ccc(O)cc1)N[C@H](CO)Cc1ccc(O)cc1,inhibition,[1],20%
same,Activity,[9],Active
same,inhibition,[2],Active
CCC(=O)N[C@H](CO)Cc1ccc(OC)cc1,Activity,[9],inactive
CCCCC/C=C\C/C=C\C/C=C\C/C=C\CCC(C)C(=O)NCCF (configuration not stated),Activity,[10],inactive
CCC(=O)N[C@H](COC(=O)CC)Cc1ccc(O)cc1,Activity,[9],inactive
CCC(=O)N[C@H](COC)Cc1ccc(OC)cc1,inhibition,[1],20%
same,Activity,[9],inactive
same,inhibition,[2],Active
O=C(CCCCCCCCCCCCCCO)N[C@H](CO)Cc1ccc(O)cc1,Imax,[1],73%
same,EC50,[4],757 nM
same,Activity,[8],inactive
CC(/C=C/C(=O)NC(CO)Cc1ccc(O)cc1)=C\C(C)CC(=O)O (configuration not stated),Activity,[11],Active
CCCCC/C=C\C/C=C\CCCCCCCCN[C@H](CO)Cc1ccc(O)cc1,Imax,[1],51%
same,Activity,[12],inactive
same,EC50,[4],975 nM
same,Activity,[13],Non-toxic
same,Activity,[14],Toxic
OCCCCCCCCCCCCCCCN[C@H](CO)Cc1ccc(O)cc1,Activity,[12],inactive
same,Ki,[7],530 nM
same,Activity,[13],Non-toxic
same,Activity,[14],Toxic
CCC(=O)NCCc1ccc(O)c(O)c1,Activity,[3],Toxic
same,Activity,[15],inactive
CCC(=O)N[C@H](COC)Cc1ccc(O)cc1,Activity,[9],inactive
CCC(=O)N[C@H](CO)Cc1ccccc1,Activity,[9],inactive
CCC(=O)N[C@H](CO)Cc1ccc(O)cc1,Activity,[9],Active
CCC(=O)N[C@@H](CO)Cc1ccc(O)cc1,Activity,[9],inactive
CCCCCCCCCCCCCCCCN[C@H](CO)Cc1ccc(O)cc1,Activity,[12],inactive
same,Activity,[13],Non-toxic
same,Activity,[14],Toxic
CCC(=O)N[C@@H](Cc1ccc(O)cc1)C(=O)O,inhibition,[1],20%
same,Activity,[9],Active
same,inhibition,[2],Active
O=C(CCCCCCCO)N[C@H](CO)Cc1ccc(O)cc1,inhibition,[1],20%
same,Activity,[9],Active
same,inhibition,[2],Active
same,Activity,[8],Active
CC/C=C\C/C=C\C/C=C\CCCCCCCCN[C@H](CO)Cc1ccc(O)cc1,Imax,[1],60%
same,Activity,[12],inactive
same,EC50,[4],966 nM
same,Activity,[13],Non-toxic
same,Activity,[14],Toxic
CCC(=O)NCCc1ccc(O)cc1,Activity,[9],inactive
same,Activity,[3],Toxic
CC(C)(C)C(=O)N[C@H](CO)Cc1ccc(O)cc1,Activity,[9],inactive
CC(C)C(=O)N[C@H](CO)Cc1ccc(O)cc1,Activity,[9],inactive
